# procasp7 counter = activates human procaspase-7, counter-screen for procaspase-3 activators | P55210 | recombinant procaspase-7, Ac-DEVD-pNA absorbance 405 nm; D23A/D198A/D206A triple mutant, cannot self-cleave; scale: DMSO 0, 5 µM enzyme 100 | activation, % at 8.5 µM | 330,000 tested, 0.093% active | AID 463210;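 active = percent activation above the screen-wide mean plus 3 SD, cut at about 25% in these data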
# Target sequence (P55210 whole entry D23A/D198A/D206A): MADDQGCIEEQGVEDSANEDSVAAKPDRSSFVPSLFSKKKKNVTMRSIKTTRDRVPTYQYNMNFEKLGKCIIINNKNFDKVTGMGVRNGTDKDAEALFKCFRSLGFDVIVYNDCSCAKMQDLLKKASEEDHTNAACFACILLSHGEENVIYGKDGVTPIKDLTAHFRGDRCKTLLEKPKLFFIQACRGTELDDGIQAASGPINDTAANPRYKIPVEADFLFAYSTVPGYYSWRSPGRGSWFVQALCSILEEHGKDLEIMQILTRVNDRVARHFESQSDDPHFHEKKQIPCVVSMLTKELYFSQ
#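 Assay system: Uncleavable procaspase-7 mutant enzyme / Input: 2 µM procaspase-7 mutant as dispensed / Dosing: single nominal 8.5 µM compound dose, 0.8% DMSO final / Timing: 1 h enzyme–compound preincubation and 2 h substrate reaction, both 25 °C / Detection: p-Nitroaniline absorbance at 405 nm, read at 0 and 120 min / Replication: singlicate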
# PP5 inh = inhibitors of human protein phosphatase 5 (PP5); P53041; purified PP5c, OMFP substrate fluorescence; inhibition, % at 6.7 µM; 320,000 tested, 0.18% active;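 active = inhibition above the campaign's mean inhibition across all tested compounds plus 3 SD, cut at about 9.5% in these data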;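 also: 0% = DMSO only and 100% = 100 µM cantharidin control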
# proCasp3 act = activators of human procaspase-3. AID 463141. activation, % at 8.5 µM. P42574. recombinant procaspase-3 D3A, Ac-DEVD-pNA absorbance 405 nm. 330,000 tested, 0.11% active;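 active = activation above the mean of all tested compounds plus 3 SD, cut at about 21% in these data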;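 also: 0% = DMSO alone and 100% = DMSO wells spiked with extra 5 µM PC-3 D3A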
#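 assay system = Procaspase-3 D3A mutant | signal = absorbance at 405 nm, 0 and 120 min | times = 1 h preincubation plus 2 h reaction at 25 °C | repeats = single replicate | read-out = % activation between DMSO and enzyme-spiked controls | medium = Zinc-free HEPES saline buffer with Triton X-100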
# PP1 counter = PP1-alpha (human) inhibition in PP5 counter-screen. purified PP1alpha, OMFP fluorescence. inhibition, % at 6.7 µM. 320,000 tested, 0.9% active. AID 2235;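 active = inhibition above the mean inhibition of all tested compounds plus 3 SD, computed separately for each screening campaign, cut at about 15% in these data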
# PP1 inh confirm = confirmation of human PP1 phosphatase inhibitors | inhibition, % at 6.7 µM | 1,900 tested, 52% active | shares compounds with PP1 counter | purified PP1alpha, OMFP substrate fluorescence;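 active = mean PP1 inhibition above a set limit taken from the earlier primary screen, cut at about 15% in these data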
# PP5 counter = inhibits human PP5 phosphatase in PP1 counter-screen | inhibition, % at 6.7 µM | purified PP5c, OMFP fluorescence | shares compounds with PP1 counter | AID 2360 | 1,900 tested, 4% active;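 active = mean PP5 inhibition over triplicate wells above about 9.5% taken from the earlier PP1 screen, limit read from the data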
# * marks the source's active call; other numbers are inactive results; . = no result given. This is a sample that favours compounds with a hit; in the whole collection about 1.2% have one here.
SMILES,procasp7 counter,PP5 inh,proCasp3 act,PP1 counter,PP1 inh confirm,PP5 counter
CCc1cc(C(=O)N2CCCC(CNC(=O)c3ccc(-c4ccccc4)cc3)C2)no1 (stereo unspecified),4,1,-2,3,.,.
Cc1ccc(NC(=O)c2ncn(CC(=O)N[C@H](CO)Cc3c[nH]c4ccccc34)n2)cc1C,-3,.,-4,.,.,.
Cc1ccc(-n2c(C)cc(C(=O)COC(=O)c3ccc[nH]c3=O)c2C)cc1C,-7,0,9,21*,16*,-5
COC(=O)c1ccccc1NC(=O)c1ccc(COc2cccc3ccccc23)o1,-3,4,-2,25*,19*,-1
Cc1ccc(C(=O)N(Cc2nnc(-c3ccc(Cl)cc3)o2)C2CC2)o1,10,-1,-2,-3,.,.
O=C1Nc2ccccc2/C1=C/c1cnc(-c2ccccc2)[nH]1,-2,2,-11,35*,35*,-1
Cc1cc(C)n(-c2ccc([N+](=O)[O-])cc2-c2nn[nH]n2)n1,-2,0,2,1,.,.
COc1ccc(NC(=O)CC23CC4CC(CC(Br)(C4)C2)C3)c(OC)c1,-3,1,6,0,.,.
CC1=NN(c2ccc([N+](=O)[O-])cc2)C(=O)/C1=C\N(C)C,-6,3,1,1,.,.
O=C(O)c1ccc(S(=O)(=O)N(CCc2ccccc2)Cc2ccc(Cl)cc2)cc1,5,7,4,22*,11,-1
CCCCCCSc1ccc(-c2nc3cc(C)ccn3c2NC2CCCCC2)cc1,-20,.,-9,.,.,.
COc1ccc(C2CC(c3cccc(Br)c3)=NN2c2ccc(S(N)(=O)=O)cc2)cc1 (stereo unspecified),-42,.,-4,.,.,.
Cc1ccccc1-n1ncc2c1CC(C)(C)CC2NC(=O)c1snnc1C (stereo unspecified),-3,1,2,-3,.,.
S=c1[nH]nc(COc2ccccc2)n1/N=C/c1cccc(Br)c1,-14,-1,-14,33*,0,-7
Cn1cccc1CC(=O)N/N=C/c1cccc2ccccc12,-16,5,-8,5,.,.
CC(=O)N1CCN(c2ccccc2NC(=O)c2cc(Br)ccc2Cl)CC1,-3,0,5,3,.,.
CCC(NC(=O)C(C)NC)C(=O)N1CCCC1C(=O)NC1CCCc2ccccc21 (stereo unspecified),5,0,8,-3,.,.
CC(=O)C1=C(O)C(=O)N(c2ccc(Br)cc2)C1c1ccc(Br)cc1 (stereo unspecified),4,4,-1,24*,23*,-3
COc1ccccc1NC(=O)C1CC(C(C)C)OC1=O (stereo unspecified),7,0,5,-11,.,.
Cc1ccc(S(=O)(=O)N2CCN(C)CC2)cc1C,4,0,3,-3,.,.
CCOC(=O)c1c(NC(=O)CSc2nnc3c(n2)[nH]c2ccccc23)sc2c1CCN(C)C2,9,0,-6,18*,11,-1
CCCCCCCCCCOC(=O)Cn1c(COc2ccccc2)[n+](C)c2ccccc21,8,5,-6,36*,9,3
Cc1cc(/C=N/NC(N)=S)c(C)n1-c1ccc(Br)cc1,-19,2,-10,25*,16*,-4
O=C(NC1CCC(O)CC1)c1cccc2cccnc12 (stereo unspecified),-4,-3,0,-2,.,.
Cc1cc(=O)c2c([nH]1)c(C)cc1[nH]c(C)c(C)c12,10,-3,2,-7,.,.
O=C(CN1C(=O)S/C(=C\c2ccccc2)C1=O)NNC(=O)c1ccccc1O,-2,0,0,12,.,.
CCN(Cc1ccccc1)S(=O)(=O)c1ccc(C(=O)Nc2nnc(-c3ccccc3OC)o2)cc1,8,-2,5,30*,30*,1
COc1ccccc1Nc1nnc(SCC(=O)Nc2cc(C)on2)s1,2,2,4,19*,12,-4
Cc1cccc(/C=N/NC(=O)c2cc(-c3cccnc3)nc3ccccc23)c1,7,2,0,78*,-2,-1

# Screens: PubChem, The Scripps Research Institute Molecular Screening Center
